Screening data deposited in PubChem BioAssay by Johns Hopkins Ion Channel Center.
This is a sample that favours compounds with a hit; in the whole collection about 3.7% have one here.
hERG protect: hERG (human) protection from proarrhythmic block; Q12809; activation (rescue from dofetilide block), less the hit threshold, % at 10 µM; hit rate 0.51% among 310,000; CHO-hERG, FluxOR thallium flux, dofetilide IC70 present; AID 1511;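 active means activation above the mean of controls blocked by dofetilide plus 5 SD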;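 further: thallium influx through hERG after potassium depolarization seen as dye fluorescence rise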
KCNQ1 inh: blocks the human KCNQ1 potassium channel. P51787. CHO-K1 KCNQ1, FluxOR thallium flux fluorescence; stronger effect = higher value. B-score at 10 µM. hit rate 1.3% among 310,000. AID 2642;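 active means compounds whose thallium flux B-score, printed positive for inhibition, exceeds three library SD while starting fluorescence stays within three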;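 further: channel opened by potassium depolarization with thallium stimulus after 20 min compound exposure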
Target sequence (P51787 whole entry, looked up): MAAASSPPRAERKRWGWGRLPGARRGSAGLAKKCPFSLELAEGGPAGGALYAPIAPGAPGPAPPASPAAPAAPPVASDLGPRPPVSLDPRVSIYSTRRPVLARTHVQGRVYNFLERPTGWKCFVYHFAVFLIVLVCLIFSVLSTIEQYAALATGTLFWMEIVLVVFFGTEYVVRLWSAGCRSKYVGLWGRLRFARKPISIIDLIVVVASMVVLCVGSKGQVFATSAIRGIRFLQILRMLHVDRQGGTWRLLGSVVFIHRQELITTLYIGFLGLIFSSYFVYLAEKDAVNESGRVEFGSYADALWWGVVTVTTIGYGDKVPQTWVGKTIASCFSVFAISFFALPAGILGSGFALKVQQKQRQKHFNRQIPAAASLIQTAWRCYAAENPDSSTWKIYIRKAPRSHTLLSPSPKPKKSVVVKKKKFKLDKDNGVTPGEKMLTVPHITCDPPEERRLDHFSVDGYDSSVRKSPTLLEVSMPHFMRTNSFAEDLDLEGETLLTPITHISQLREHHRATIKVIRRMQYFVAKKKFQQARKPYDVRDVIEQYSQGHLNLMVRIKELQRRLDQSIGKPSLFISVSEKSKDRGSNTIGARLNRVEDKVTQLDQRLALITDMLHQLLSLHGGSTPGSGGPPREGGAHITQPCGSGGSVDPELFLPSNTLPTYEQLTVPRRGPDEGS
Kir21 inh: inhibitors of mouse Kir2.1 inward-rectifier potassium channel; P35561; HEK293-Kir2.1, FluxOR thallium flux fluorescence; stronger effect = lower value; B-score at 10 µM; hit rate 0.85% among 310,000; AID 1672;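 active means fluorescence ratio B-score at or below minus 3 SD of library scores, with starting-brightness B-score within 2 SD, cut at about -4.2 in these data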;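 further: channel flux triggered by added potassium and thallium sulfate stimulus; B-score of peak minus minimum fluorescence over baseline after thallium stimulus; more negative B-score means stronger Kir2.1 block with less thallium influx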
KCNQ1 act: potentiators or activators of human KCNQ1 potassium channel; hit rate 0.35% among 310,000; B-score at 10 µM; P51787; CHO-K1 KCNQ1, thallium flux FluxOR fluorescence; stronger effect = higher value;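 active means fluorescence ratio B-score, a plate-corrected score, at least three library SD, with initial intensity B-score within 5 SD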
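System: CHO-K1 cells stably expressing KCNQ1 / Medium: assay buffer for compound exposure, DMSO matched across wells / Reagent: thallium- and potassium-containing depolarizing buffer / Compound: one concentration, matched DMSO / Incubation: 20 min compound pretreatment at room temperature / Measured by: kinetic FluxOR fluorescence, 10 s baseline plus 110 s post-stimulus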
KCNK9 inh: blocks the human KCNK9 two-pore domain potassium channel. hit rate 1.2% among 310,000. B-score at 10 µM. Q9NPC2. HEK293 KCNK9, FluxOR thallium flux fluorescence; stronger effect = lower value;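 active means ratio B-score over 3 SD below the library mean, with starting fluorescence within 5 SD of its mean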;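 further: negative B-score means less thallium flux so channel inhibition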
KCNK3 inh: human KCNK3 channel inhibition, primary screen; O14649; CHO-KCNK3 thallium flux, FluxOR fluorescence; stronger effect = lower value; B-score at 10 µM; hit rate 0.84% among 340,000; AID 602410;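 active means B-score under library mean minus 4 SD, starting fluorescence ratio at most library mean plus 5 SD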;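 further: more negative B-score means stronger inhibition of thallium flux through KCNK3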
KCNK9 block conf: confirmation of human KCNK9 potassium channel inhibitors | shares compounds with KCNK9 inh | HEK293 KCNK9 cells, FluxOR thallium flux fluorescence | inhibition, % at 10 µM | hit rate 43% among 4,900 | AID 492992;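 active means thallium signal inhibited by more than 5 SD of the compound-free buffer control wells, on both duplicate plates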;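 further: 0% = assay buffer control wells without compound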
Kir21 sel: selectivity of KCNK9 modulators against mouse Kir2.1; shares compounds with KCNK9 inh; Kir2.1 cells, FluxOR thallium flux fluorescence; inhibition, % at 10 µM; hit rate 4% among 4,900; AID 492993;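 active means thallium signal drop more than 5 SD beyond the mean of the no-compound control wells, seen in both duplicate plates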;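 further: signal is fluorescence rise after thallium addition divided by baseline fluorescence; plate controls were assay buffer only for no effect and full block by chlorpromazine control for full effect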
HEK293 Tl ctr: second counter-screen for KCNK9 modulators: effect in non-induced cells | inhibition, % at 10 µM | hit rate 40% among 4,900 | shares compounds with KCNK9 inh | non-induced KCNK9-HEK293, FluxOR thallium flux | AID 492997;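 active means thallium signal drop beyond 5 SD of the untreated control mean, on both duplicate plates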;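 further: plate controls were buffer only IC0 wells for no effect and SID17386958 at its maximal inhibitory level for full effect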
Numbers without * were called inactive; i = inactive; · = not tested or not shown.

SMILES	hERG protect	KCNQ1 inh	Kir21 inh	KCNQ1 act	KCNK9 inh	KCNK3 inh	KCNK9 block conf	Kir21 sel	HEK293 Tl ctr
Cc1cc(C)c2c(=O)n(CC(=O)N3CCC(Cc4ccccc4)CC3)sc2n1	-4	i	-1.5	i	i	·	·	·	·
CCOc1ccccc1NC(=O)CSc1nnc(-c2ccccc2Cl)n1Cc1ccco1	-7	i	-2.2	i	-10*	i	53%*	i	36%*
COc1cccc(-c2ccc(C#N)c(OC(=O)c3c(Cl)cccc3Cl)n2)c1	-6	i	-1.2	i	-10*	i	38%*	i	28%*
CN(c1ccccc1)S(=O)(=O)c1ccc(Cl)c(C(=O)Nc2ccc(-c3nc4ccccc4[nH]3)cc2)c1	-18	i	0.06	i	i	i	·	·	·
CCOC(=O)/C(=N\Nc1ccc(Br)cc1)N1CC(C)OC(C)C1 (stereo unspecified)	-11	i	1.9	i	-18*	i	75%*	i	44%*
NNC(=O)c1sccc1OCc1ccc(Cl)cc1Cl	-12	i	-1.8	i	i	i	·	·	·
O=C(/C=C/c1ccccc1)NNC(=O)c1ccco1	-12	i	-0.1	i	i	i	·	·	·
O=C(CSc1nnc(-c2ccco2)o1)N1CCCCC1	-4	i	2	i	i	i	·	·	·
COC(=O)c1cc(=O)n(Cc2ccc(OC)cc2)c(=NCc2ccc(OC)cc2)s1	-15	i	1.6	i	i	i	i	i	i
COc1ccc(C2CC(c3cccs3)=Nc3ccccc3S2)cc1 (stereo unspecified)	-2	i	0.17	i	-12*	i	52%*	i	36%*
COc1ccc(C2CC(c3ccccc3)=NN2C(=O)COC(=O)C2CC2)cc1 (stereo unspecified)	-8	i	1.4	i	i	i	·	·	·
CN1CSC2=C(C#N)C(c3cccc(OCc4ccccc4)c3)CC(=O)N2C1 (stereo unspecified)	-7	i	0.26	i	i	i	i	i	i
CCOc1ccccc1C(=O)Nc1ccccc1-c1ccccc1	-20	i	-1.8	i	-8.8*	i	72%*	38%*	25%*
Cc1ccc(N=Cc2cc(Cc3ccccc3Cl)cc([N+](=O)[O-])c2O)c(O)c1	-11	i	1.9	i	-8.8*	i	i	i	65%*
CC(C)(C)NCCOCCOc1ccc(Cl)cc1C(C)(C)C	-5	i	-1	i	i	i	·	·	·
CCc1c(C)nc(SCc2ccccn2)[nH]c1=O	-12	i	-0.17	i	i	i	·	·	·
O=C1NC(c2ccc(-c3ccccc3[N+](=O)[O-])o2)C(C(=O)c2ccccc2)C(O)(C(F)(F)F)N1 (stereo unspecified)	-6	i	0.48	i	i	i	·	·	·
COc1ccc(CCN2CCCC(CN(C)Cc3cc(Cl)c(O)c(OC)c3)C2)cc1 (stereo unspecified)	-5	i	-1.6	i	i	i	·	·	·
COc1ccc(OC)c(S(=O)(=O)NCC(c2cccs2)N2CCc3ccccc3C2)c1 (stereo unspecified)	-8	i	-1.2	i	-9.1*	i	i	i	i
COc1ccc(N(CC(=O)NCc2cccnc2)S(=O)(=O)c2ccccc2)c(OC)c1	-15	i	-1.9	i	i	i	·	·	·
COc1ccc(CCN2CC(C(=O)NCCc3ccc(C(F)(F)F)cc3)CCC2=O)cc1 (stereo unspecified)	-7	i	-0.33	i	i	i	·	·	·
CCCCCn1cnc2sc(-c3ccccc3)cc2c1=O	-8	i	-0.12	i	i	i	·	·	·
C=CCNC(=O)c1c[nH]c2ccc(S(=O)(=O)N(C)c3ccc(OCC)cc3)cc2c1=O	-1	i	0.07	i	i	i	·	·	·
COc1cc(/C=N\NC(=O)c2ccc(-c3ccccc3)cc2)ccc1OCC(N)=O	-9	i	0.24	i	i	i	·	·	·
